Experimental data from ChEMBL document CHEMBL4184225, “Discovery of selective 2,4-diaminoquinazoline toll-like receptor 7 (TLR 7) agonists” (Bioorg Med Chem Lett, 2018).

Columns and labels:
[1] = target: T1, Toll-like receptor 7 (Homo sapiens) (UniProt Q9NYK1); experiment: Agonist activity at TLR7 in human PBMC assessed as suppression of HCV replicon replication in human HuH7 luc/neo cells harboring RNA encoding bicistronic expression construct comprising wild type HCV type 1b NS3-NS5B regions exposed to conditioned media from compound treated PBMCs by luciferase reporter gene assay; type: cell-based
T1 sequence (whole entry): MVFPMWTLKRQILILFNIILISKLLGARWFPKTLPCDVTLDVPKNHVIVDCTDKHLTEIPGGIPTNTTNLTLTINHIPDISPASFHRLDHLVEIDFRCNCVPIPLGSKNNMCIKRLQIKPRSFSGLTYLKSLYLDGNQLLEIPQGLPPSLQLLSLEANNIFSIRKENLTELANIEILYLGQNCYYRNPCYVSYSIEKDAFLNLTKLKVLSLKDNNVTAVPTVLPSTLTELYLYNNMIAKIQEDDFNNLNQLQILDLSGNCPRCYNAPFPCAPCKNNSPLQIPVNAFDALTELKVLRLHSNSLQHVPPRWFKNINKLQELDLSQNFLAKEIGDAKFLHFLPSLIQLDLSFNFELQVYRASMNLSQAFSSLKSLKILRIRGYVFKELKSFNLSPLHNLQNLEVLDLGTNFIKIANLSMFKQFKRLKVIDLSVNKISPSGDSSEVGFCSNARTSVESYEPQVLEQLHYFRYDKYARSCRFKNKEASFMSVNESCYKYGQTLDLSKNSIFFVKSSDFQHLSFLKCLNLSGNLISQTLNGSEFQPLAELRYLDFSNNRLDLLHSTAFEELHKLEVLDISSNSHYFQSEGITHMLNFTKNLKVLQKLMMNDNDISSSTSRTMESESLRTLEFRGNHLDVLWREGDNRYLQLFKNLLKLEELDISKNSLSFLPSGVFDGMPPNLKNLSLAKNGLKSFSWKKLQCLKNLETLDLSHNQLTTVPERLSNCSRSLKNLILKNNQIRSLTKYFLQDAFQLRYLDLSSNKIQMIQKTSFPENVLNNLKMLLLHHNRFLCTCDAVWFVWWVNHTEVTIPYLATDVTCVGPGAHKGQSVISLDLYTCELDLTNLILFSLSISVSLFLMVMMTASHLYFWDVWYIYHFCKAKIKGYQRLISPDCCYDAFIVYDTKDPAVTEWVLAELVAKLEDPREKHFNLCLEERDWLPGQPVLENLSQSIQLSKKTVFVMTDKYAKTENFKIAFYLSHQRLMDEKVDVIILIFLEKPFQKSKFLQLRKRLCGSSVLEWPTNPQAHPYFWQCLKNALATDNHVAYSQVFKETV
How it was run: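 PBMCs from buffy coats of at least two donors (Ficoll), in RPMI with 10% human AB serum, 2 x 10^5 cells/well, incubated overnight with compound. Supernatant transferred onto Huh7-luc/neo replicon cells plated the day before (2.2 x 10^3/well). Luciferase read after 24 h. EC50 is the concentration applied to PBMCs giving 50% luciferase reduction. Recombinant IFN-α2a standard.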

[2] = Cytotoxic activity against HEK293 cells assessed as reduction in cell viability incubated for 6 hrs; type: cell-based; conditions: human
How it was run: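 HEK293 cells transfected with the CMV-TLR7 construct alone, treated with a compound dilution series for 6 h at 37°C, 5% CO₂. Viability read by ATP luminescence. Reported as CC50.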

Cytochrome P450 2C9 = Cytochrome P450 2C9 (Homo sapiens, UniProt P11712); experiment: Inhibition of CYP2C9 (unknown origin); type: ADME
Cytochrome P450 2C19 = Cytochrome P450 2C19 (Homo sapiens, UniProt P33261); experiment: Inhibition of CYP2C19 (unknown origin); type: ADME
[3] = Metabolic stability in human liver microsomes assessed as drug metabolism after 15 mins at 1 uM; type: ADME, microsome; conditions: read-out: Drug metabolism
How it was run: (§1)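 Compound at 1µM incubated with liver microsomes of the stated species. Percent of compound metabolized after 15 min.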

Toll-like receptor 8 = target: T2, Toll-like receptor 8 (Homo sapiens, UniProt Q9NR97); experiment: Agonist activity at human TLR8 expressed in HEK293 cells assessed as induction of receptor activation incubated for 6 hrs by NF-kappaB-luciferase reporter gene assay; type: cell-based; conditions: hek293, 6 h
T2 sequence (Q9NR97 whole entry): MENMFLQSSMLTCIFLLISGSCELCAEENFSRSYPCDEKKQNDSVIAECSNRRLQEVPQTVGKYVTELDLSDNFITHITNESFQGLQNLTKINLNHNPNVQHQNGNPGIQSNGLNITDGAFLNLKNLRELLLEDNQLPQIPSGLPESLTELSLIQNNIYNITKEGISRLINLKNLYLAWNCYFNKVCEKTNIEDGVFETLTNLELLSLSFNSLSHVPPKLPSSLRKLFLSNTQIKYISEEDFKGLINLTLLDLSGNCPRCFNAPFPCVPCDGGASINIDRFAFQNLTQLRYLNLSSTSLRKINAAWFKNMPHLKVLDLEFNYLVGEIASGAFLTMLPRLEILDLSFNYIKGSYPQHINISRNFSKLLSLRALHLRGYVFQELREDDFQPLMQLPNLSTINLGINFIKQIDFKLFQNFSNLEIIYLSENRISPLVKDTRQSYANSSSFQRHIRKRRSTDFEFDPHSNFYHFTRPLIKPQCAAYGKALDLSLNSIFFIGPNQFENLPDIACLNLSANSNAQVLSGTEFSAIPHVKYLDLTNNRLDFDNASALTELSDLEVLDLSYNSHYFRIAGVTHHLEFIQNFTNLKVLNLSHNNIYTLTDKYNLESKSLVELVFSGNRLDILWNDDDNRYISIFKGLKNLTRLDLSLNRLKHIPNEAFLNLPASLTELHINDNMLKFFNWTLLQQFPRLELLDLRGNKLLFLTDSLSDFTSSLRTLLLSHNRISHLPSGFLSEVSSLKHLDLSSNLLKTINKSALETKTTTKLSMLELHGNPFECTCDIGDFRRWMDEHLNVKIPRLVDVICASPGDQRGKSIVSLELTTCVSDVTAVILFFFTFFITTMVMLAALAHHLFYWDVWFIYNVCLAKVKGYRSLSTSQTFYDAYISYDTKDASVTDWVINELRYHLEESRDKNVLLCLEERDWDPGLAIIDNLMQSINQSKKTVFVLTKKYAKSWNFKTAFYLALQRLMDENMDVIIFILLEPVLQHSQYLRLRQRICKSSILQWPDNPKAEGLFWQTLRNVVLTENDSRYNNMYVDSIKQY
How it was run: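 HEK293 cells transiently transfected overnight at 37°C with CMV-TLR8 plasmid (wild type or dLRR2 mutant) plus NFκB-luc reporter, then exposed to compound for 6 h at 37°C, 5% CO₂. Luciferase read-out. Quadruplicate dose-response. LEC is the concentration giving an effect at least two-fold above the assay SD, averaged over two or more independent experiments.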

[4] = target: T1, Toll-like receptor 7 (Homo sapiens); experiment: Agonist activity at human TLR7 expressed in HEK293 cells assessed as induction of receptor activation incubated for 6 hrs by NF-kappaB-luciferase reporter gene assay; type: cell-based
How it was run: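 HEK293 cells transiently transfected overnight with CMV-TLR7 (wild type or dLRR2 mutant) plus NFκB-luc plasmids. Seeded at 1.67 x 10^5 cells/mL onto compound in 4% DMSO (stock), 6 h at 37°C, 5% CO2, luciferase readout. Quadruplicate dose-response. LEC is the concentration giving an effect at least two-fold above assay SD. Values averaged over independent experiments where repeated.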

[5] = Metabolic stability in mouse liver microsomes assessed as drug metabolism after 15 mins at 1 uM; type: ADME, microsome; conditions: read-out: Drug metabolism; how it was run: as §1

Chain of Cytochrome P450 2C19 (P33261 whole entry): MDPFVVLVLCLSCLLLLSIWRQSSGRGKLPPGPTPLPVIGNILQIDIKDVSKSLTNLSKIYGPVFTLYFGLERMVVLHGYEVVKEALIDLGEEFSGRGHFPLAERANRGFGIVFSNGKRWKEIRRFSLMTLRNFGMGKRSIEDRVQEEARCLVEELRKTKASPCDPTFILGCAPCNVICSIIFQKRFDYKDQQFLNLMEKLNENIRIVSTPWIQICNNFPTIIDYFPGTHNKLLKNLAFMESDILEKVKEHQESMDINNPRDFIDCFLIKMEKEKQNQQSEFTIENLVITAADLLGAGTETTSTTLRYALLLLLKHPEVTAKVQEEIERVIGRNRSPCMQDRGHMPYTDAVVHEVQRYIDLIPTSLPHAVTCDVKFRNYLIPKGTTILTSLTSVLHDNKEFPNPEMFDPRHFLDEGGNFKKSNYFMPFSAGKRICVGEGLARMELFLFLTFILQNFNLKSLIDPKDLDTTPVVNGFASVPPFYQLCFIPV
Chain of Cytochrome P450 2C9 (P11712 whole entry): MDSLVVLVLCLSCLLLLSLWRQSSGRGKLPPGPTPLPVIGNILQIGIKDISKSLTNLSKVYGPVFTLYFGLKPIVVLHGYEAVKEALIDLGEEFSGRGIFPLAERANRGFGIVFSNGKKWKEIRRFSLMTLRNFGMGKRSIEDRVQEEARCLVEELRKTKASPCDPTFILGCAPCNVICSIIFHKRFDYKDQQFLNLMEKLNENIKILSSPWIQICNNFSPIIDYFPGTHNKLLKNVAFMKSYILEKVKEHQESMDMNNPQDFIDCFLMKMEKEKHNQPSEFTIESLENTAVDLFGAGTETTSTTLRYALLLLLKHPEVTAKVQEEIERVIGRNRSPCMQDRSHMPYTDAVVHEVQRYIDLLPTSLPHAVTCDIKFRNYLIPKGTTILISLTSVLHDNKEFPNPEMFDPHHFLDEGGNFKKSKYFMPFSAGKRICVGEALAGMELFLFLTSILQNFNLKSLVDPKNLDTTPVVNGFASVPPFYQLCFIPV

CCCCNc1nc(N)nc2cccc(OCc3ccccc3OC)c12
MEC [1]: 0.33 µM | CC50 at 6 h [2]: > 25 µM | IC50 (Cytochrome P450 2C9): > 10 µM | IC50 (Cytochrome P450 2C19): > 10 µM | metabolised at 0.25 h, 1 µM [3]: 48% | MEC (Toll-like receptor 8): > 25 µM | MEC [4]: 0.27 µM | metabolised at 0.25 h, 1 µM [5]: 98%

CCCCNc1nc(N)nc2cccc(OCc3cccnc3)c12
MEC [1]: 0.011 µM | CC50 at 6 h [2]: > 25 µM | IC50 (Cytochrome P450 2C9): > 10 µM | IC50 (Cytochrome P450 2C19): > 10 µM | metabolised at 0.25 h, 1 µM [3]: 44% | MEC (Toll-like receptor 8): 0.53 µM | MEC [4]: 0.03 µM | metabolised at 0.25 h, 1 µM [5]: 99%

CCCCNc1nc(N)nc2cccc(C(=O)NC)c12
MEC [1]: 0.15 µM | CC50 at 6 h [2]: > 25 µM | IC50 (Cytochrome P450 2C9): 8 µM | IC50 (Cytochrome P450 2C19): > 10 µM | metabolised at 0.25 h, 1 µM [3]: 23% | MEC (Toll-like receptor 8): 0.39 µM | MEC [4]: 0.35 µM | metabolised at 0.25 h, 1 µM [5]: 90%

CCCCNc1nc(N)nc2cccc(OCc3ccc(CO)cc3OC)c12
MEC [1]: 0.018 µM | CC50 at 6 h [2]: 16 µM | IC50 (Cytochrome P450 2C9): 5 µM | IC50 (Cytochrome P450 2C19): > 10 µM | metabolised at 0.25 h, 1 µM [3]: 43% | MEC (Toll-like receptor 8): > 25 µM | MEC [4]: 0.03 µM | metabolised at 0.25 h, 1 µM [5]: 98%

CCCCNc1nc(N)nc2cccc(OCc3ccccc3)c12
MEC [1]: 0.04 µM | CC50 at 6 h [2]: 10 µM | IC50 (Cytochrome P450 2C9): > 10 µM | IC50 (Cytochrome P450 2C19): > 10 µM | metabolised at 0.25 h, 1 µM [3]: 11% | MEC (Toll-like receptor 8): 1.66 µM | MEC [4]: 0.16 µM | metabolised at 0.25 h, 1 µM [5]: 97%

CCCCNc1nc(N)nc2cccc(OCc3nccc(OC)c3OC)c12
MEC [1]: 0.034 µM | CC50 at 6 h [2]: 16 µM | IC50 (Cytochrome P450 2C9): > 10 µM | IC50 (Cytochrome P450 2C19): > 10 µM | metabolised at 0.25 h, 1 µM [3]: 37% | MEC (Toll-like receptor 8): > 25 µM | MEC [4]: 0.03 µM | metabolised at 0.25 h, 1 µM [5]: 98%
